For test [1], the target named is T1, Glutamate NMDA receptor; GRIN1/GRIN2A (Homo sapiens, UniProt Q05586+Q12879). The experiment in a line: Antagonist activity at NR1-1a/NR2A receptor expressed in Xenopus laevis oocytes assessed as inhibition of glutamate/glycine-induced current at -80mV holding potential by two-electrode voltage-clamp electrophysiology. In kind it is functional, cell-based. Conditions: Oocyte. Summed up: (§1)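 Holding-potential dependence was measured in oocytes expressing GluA1i or GluN1/2A at -40, -60 and -80 mV by two-electrode voltage clamp. One fixed toxin concentration, chosen from the -60 mV concentration-response data, was co-applied with 100 μM glutamate (GluA1i) or with glutamate plus glycine at 100 μM each (GluN1/2A). The read-out was the reduction in receptor current.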

Test [2] relates to Glutamate receptor ionotropic, AMPA 1 (GluA1i). The experiment in a line: Antagonist activity at GluR1 expressed in Xenopus laevis oocytes assessed as inhibition of glutamate-induced current at -40mV holding potential by two-electrode voltage-clamp electrophysiology. Conditions: Oocyte.
For test [3] the test system is unchanged. The experiment in a line: Antagonist activity at GluR1 expressed in Xenopus laevis oocytes assessed as inhibition of glutamate-induced current at 0.1 uM at -60mV holding potential by two-electrode voltage-clamp electrophysiology. The conditions noted are these: Oocyte.
Test [4] is described as follows: Selectivity ratio of IC50 for NR1-1a/NR2A receptor to IC50 for GluR1.
The target in test [5] is T1, Glutamate NMDA receptor; GRIN1/GRIN2A. The experiment in a line: Antagonist activity at NR1-1a/NR2A receptor expressed in Xenopus laevis oocytes assessed as inhibition of glutamate/glycine-induced current at -40mV holding potential by two-electrode voltage-clamp electrophysiology. In kind it is functional, cell-based. The conditions noted are these: Oocyte. Put shortly: as §1

For test [6] the target is unchanged. The experiment in a line: Antagonist activity at NR1-1a/NR2A receptor expressed in Xenopus laevis oocytes assessed as inhibition of glutamate/glycine-induced current at -60mV holding potential by two-electrode voltage-clamp electrophysiology. In kind it is functional, cell-based, Oocyte. Put shortly: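 Two-electrode voltage clamp at -60 mV holding potential on Xenopus oocytes expressing homomeric GluA1i or heteromeric GluN1/2A. Antagonist was co-applied with agonist: 100 μM glutamate for GluA1i, and 100 μM glutamate plus 100 μM glycine for GluN1/2A. IC50 came from concentration-inhibition curves of normalized currents (n = 3). The error term is given as the % difference between the IC50 and antilog(logIC50 + SEM).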

Test [7] concerns Glutamate receptor ionotropic, AMPA 1 (GluA1i). The experiment in a line: Antagonist activity at GluR1 expressed in Xenopus laevis oocytes assessed as inhibition of glutamate-induced current at -80mV holding potential by two-electrode voltage-clamp electrophysiology. Conditions: Oocyte.
For test [8], the target named is T1, Glutamate NMDA receptor; GRIN1/GRIN2A. The experiment in a line: Antagonist activity at NR1-1a/NR2A receptor expressed in Xenopus laevis oocytes assessed as inhibition of glutamate/glycine-induced current at 10 uM at -60mV holding potential by two-electrode voltage-clamp electrophysiology. Format: functional, cell-based. The conditions noted are these: Oocyte. Put shortly: (§2)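 Single-concentration screen at 0.1 and 10 μM by two-electrode voltage clamp (-60 mV) in Xenopus oocytes. Toxin was co-applied with 100 μM glutamate (GluA1i) or with 100 μM glutamate plus 100 μM glycine (GluN1/2A). Percent inhibition was taken from the decrease in agonist-evoked current.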

Test [9] shares this target. The experiment in a line: Antagonist activity at NR1-1a/NR2A receptor expressed in Xenopus laevis oocytes assessed as inhibition of glutamate/glycine-induced current at 0.1 uM at -60mV holding potential by two-electrode voltage-clamp electrophysiology. In kind it is functional, cell-based. Conditions: Oocyte. Summed up:
as §2

SMILES strings stand for the structures. The source made the active and inactive calls. The rule behind the calls is not given here.

Turning to `NCCCNCCCCNCCCNC(=O)[C@H](CC1CCCCC1)NC(=O)CC12CC3CC(CC(C3)C1)C2`, the inhibition entry in [1], in test [2], in [5] and in [7] was “Active” in each case. In addition, the inhibition in test [3] was 35%. For the same compound, in test [4], the Ratio IC50 came out at 8. Besides, the IC50 in test [6] worked out at 0.794 µM.

In the case of `NCCCNCCCCNCCCNC(=O)[C@H](CC1CCCCC1)NC(=O)C1CC1`, the inhibition result in test [1] and in test [5] was “Active” in each case. The half-maximal inhibitory concentration (IC50) in test [6] stood at 2.57 µM.

Regarding `NCCCNCCCCNCCCNC(=O)[C@H](CNC(=O)Cc1ccccc1)NC(=O)C1CCCCC1`, the inhibition in [3] amounted to 35%. In addition, in test [6], the half-inhibitory concentration (IC50) is 2.81 µM.

For the compound `CCCC(=O)N[C@@H](Cc1ccc(O)cc1)C(=O)NCCCNCCCCNCCCN` [PHILANTHOTOXIN 343], the inhibition in test [8] is 61%; in test [9], 9%. Also, the inhibition result in test [1] and in test [5] was “Active” in each case. Moreover, the IC50 in test [6] was 2.74 µM.

Turning to `NCCCNCCCCNCCCNC(=O)[C@H](CC1CCCCC1)NC(=O)Cc1cccc2ccccc12`, the values for the inhibition in test [8], in [9] and in test [3] were 92%, 63% and 35%, respectively. Moreover, the inhibition entry in test [1], in test [2], in [5] and in test [7] was “Active” throughout. In test [4], the Ratio IC50 stood at 1. In test [6], the IC50 came to 0.047 µM.

On to `NCCCNCCCCNCCCNC(=O)[C@H](CC1CCCCC1)NC(=O)C1CCCCC1`, for which the inhibition entry in test [1], in test [2], in test [5] and in [7] was “Active” each time. In addition, the inhibition in [3] came out at 35%. The Ratio IC50 in test [4] was 31. Also, the IC50 in test [6] was found to be 0.656 µM.

Turning to `CCCC(=O)N[C@@H](CC1CCCCC1)C(=O)NCCCNCCCCNCCCN`, the inhibition entry in [1], in test [2], in test [5] and in [7] was “Active” each time. In addition, the inhibition in test [3] was 35%. In test [4], the Ratio IC50 came out at 137. For the same compound, in test [6], the concentration for half-maximal inhibition (IC50) was 4.38 µM.

Turning to `NCCCNCCCCNCCCNC(=O)[C@H](CCCNC(=O)Cc1ccccc1)NC(=O)C1CCCCC1`, the inhibition in test [3] came out at 35%. For the same compound, the concentration for half-maximal inhibition (IC50) in [6] is 1.03 µM.

Consider `NCCCNCCCCNCCCNC(=O)[C@H](CC1CCCCC1)NC(=O)c1ccc(-c2ccccc2)cc1`, for which the inhibition result in [1], in [2], in [5] and in test [7] was “Active” throughout. In addition, in test [3], the inhibition is 35%. For the same compound, the Ratio IC50 in test [4] came out at 17. Further, the half-maximal inhibitory concentration (IC50) in test [6] was 1.45 µM.

For the origin of these results see ChEMBL document CHEMBL1268910, “Assessment of structurally diverse philanthotoxin analogues for inhibitory activity on ionotropic glutamate receptor subtypes: discovery of nanomolar, nonselective, and use-dependent antagonists” (J Med Chem, 2010).
